According to paper PMC9272570 (Journal of Drug Delivery Science and Technology, 2022):

Assays:
[1] = system: jejuno-ileum; assay: In-situ rabbit intestinal perfusion, jejuno-ileum; type: in vivo
Outline: (§1)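 Rabbits were anaesthetised with IM chlorpromazine 2 mg/kg, then ketamine 45 mg/kg twice at a 15 min interval. The segment was cannulated (duodenum 15 cm, jejuno-ileum 30 cm) and rinsed with 37 °C saline. Test compound at 30 μg/ml in PBS with 10% v/v PEG 200 was perfused at 0.27 ml/min. Effluent was collected every 10 min for 2 h, weighed and assayed by HPLC-UV at 210 nm. Fa, ARL and L95% came from second-hour, water-flux-corrected Cout/Cin. Pathway was judged from PeA dependence on water flux.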

[2] = Dissolution studies; type: physicochemical; conditions: 50 rpm
Outline: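 900 ml medium (0.01 M phosphate buffer), 37 ± 0.5 °C. Load: 400 mg test compound or equivalent; formulations contained avicel and aerosil. 5 ml samples withdrawn at 5, 10, 15, 30, 45 and 60 min, filtered (0.45 μm) and replaced with fresh medium. Quantified by reversed-phase C18 HPLC (0.02 M KH2PO4 pH 6.8:acetonitrile 25:75). Cumulative amount dissolved expressed as % of load. Triplicates.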

[3] = system: duodenum; assay: In-situ rabbit intestinal perfusion, duodenum; type: in vivo
Outline: as §1

[4] = SEM in brackets, n = 3, listed as lopinavir
[5] = from regression of absorptive clearance vs water flux

ARL (anatomical reserve length) [1]: −240.22 cm
%Fa/L (percentage fraction absorbed per unit length) ([1]; SEM in brackets, n = 3): 1.17 (0.27) %cm^−1
L95% (required length for 95% absorption) ([1]; SEM in brackets, n = 3): 339.54 (79.03) cm
Rout/Rin (fraction remaining after absorption) ([1]; SEM in brackets, n = 3): 0.657 (0.083)
L95% (required length for 95% absorption) [1, 4]: 339.54 cm
Absorption pathway: Paracellular [1, 5]: 0%
Absorption pathway: Transcellular [1, 5]: 100%
total amount liberated after 1 h ([2]; 1% w/v Tween 80 in phosphate buffer pH 6.8, 37 °C): 41.85 % of the dose
% DE (dissolution efficiency) ([2]; 900 ml 1% w/v Tween 80 in 0.01 M phosphate buffer pH 6.8, 37 °C, 60 min, SD, n = 3): 24.96 (1.48) %
ARL (anatomical reserve length) [3]: −261.18 cm
%Fa/L (percentage fraction absorbed per unit length) ([3]; SEM in brackets, n = 3): 1.61 (0.454) %cm^−1
L95% (required length for 95% absorption) ([3]; SEM in brackets, n = 3): 276.18 (121.5) cm
Rout/Rin (fraction remaining after absorption) ([3]; SEM in brackets, n = 3): 0.759 (0.068)
L95% (required length for 95% absorption) [3, 4]: 276.18 cm
Absorption pathway: Paracellular [3, 5]: 38.3%
Absorption pathway: Transcellular [3, 5]: 61.7%
Compound: Cc1cccc(C)c1OCC(=O)N[C@@H](Cc1ccccc1)[C@@H](O)C[C@H](Cc1ccccc1)NC(=O)[C@H](C(C)C)N1CCCNC1=O [Pure Lopinavir, Lopinavir]
